Measured values from ChEMBL document CHEMBL1148464, “Cytotoxic activity of metal complexes of biogenic polyamines: polynuclear platinum(II) chelates” (J Med Chem, 2004).
pIC50: −log10 of the molar value.

Experiments:
Format in all cases: functional, cell-based
HSC-3 = experiment: Cytotoxic potency against human HSC-3 cell line expressed as inhibitory concentration
In short: (§1)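 Adherent cells grown in high-glucose DMEM with 10% FCS, harvested with trypsin/EDTA. Seeded at 3 × 10^5 cells/mL; drug at 5–150 µM added after 24 h, 37 °C. IC50 derived from 72 h exposure dose-response curves; only effects persisting 3 days after drug removal reported. Trypan blue counts plus MTT and Alamar blue viability readouts, triplicate.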

THP-1 = experiment: Cytotoxic potency against human THP-1 cell line expressed as inhibitory concentration
In short: (§2)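 Suspension cultures in RPMI-1640 with 25 mM HEPES and 10% FCS, seeded at 3 × 10^5 cells/mL; drug (5–150 µM) added 24 h later, 37 °C. IC50 taken from dose-response curves after 72 h exposure, counting irreversible effects only (drug washed out, 3 further days). Read-out by Trypan blue exclusion, MTT (4 h, 570 nm) and Alamar blue (8 h, 570/600 nm); triplicate.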

L132 = experiment: Cytotoxic potency against human L-132 cell line expressed as inhibitory concentration; in short: as §1
MOLT-3 = experiment: Cytotoxic potency against human MOLT-3 cell line expressed as inhibitory concentration; in short: as §2
HeLa = experiment: Cytotoxic potency against human HeLa cell line expressed as inhibitory concentration
In short: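 Monolayers in high-glucose DMEM with 10% FCS, harvested with an EDTA/PBS dissociation medium. Plated at 3 × 10^5 cells/mL, dosed 24 h later with 5–150 µM at 37 °C. IC50 from 72 h dose-response curves, irreversible effects only (3-day drug-free recovery). Measured by Trypan blue exclusion, MTT (570 nm) and Alamar blue (570/600 nm) assays, in triplicate.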

Sequence	pIC50 (HSC-3)	pIC50 (THP-1)	pIC50 (L132)	pIC50 (MOLT-3)	pIC50 (HeLa)
CARBOPLATIN	5.52	–	–	–	–
CISPLATIN	5.15	5.70	5.70	5.40	5.70
